Data as given in ChEMBL document CHEMBL3992517 (J Med Chem, 2017).
Activity calls are given as the source filed them. The rule behind the calls is not given here.

What was measured:
K562 [1] = assay: Antiproliferative activity against human K562 cells after 48 hrs by Alamar blue dye based neubauer hemocytometer method; assay type: functional, cell-based; conditions: K562, 48 h
How it was run: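 K562 human chronic myelogenous leukemia cells, mycoplasma-negative, grown at 37 °C in 5% CO2 in RPMI 1640 with 10% FBS, penicillin/streptomycin and L-glutamine. Cells were exposed to compound for 48 h and then counted on a Neubauer hemocytometer. IC50 is the concentration giving 50% growth inhibition, taken as the mean of at least three independent determinations (SD < 10%).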

[2] = (§1) Inhibition of porcine tubulin polymerization after 45 mins by turbidometric method; set-up: species or system Sus scrofa
Sus scrofa = species: Sus scrofa; assay: as §1
MG-63 = assay: Antiproliferative activity against human MG63 cells after 72 hrs by SRB assay; assay type: functional; conditions: MG-63, 72 h
How it was run: (§2)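 Cell panel screen (93 tumour lines listed in text; 94 in the table), run to the DTP NCI sulforhodamine B protocol. Concentrations from 0.0001 to 10 µM. GI50 is the molar concentration giving 50% growth inhibition relative to the initial seeding number, taken from log-transformed data. zScore is reported per cell line.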

SK-N-AS = assay: Antiproliferative activity against human SK-N-AS cells after 72 hrs by SRB assay; assay type: functional; how it was run: as §2
SK-BR-3 = assay: Antiproliferative activity against human SK-BR-3 cells after 72 hrs by SRB assay; assay type: functional; conditions: SK-BR-3, 72 h; how it was run: as §2
NCI-H82 = assay: Antiproliferative activity against human NCI-H82 cells after 72 hrs by SRB assay; assay type: functional; conditions: NCI-H82, 72 h; how it was run: as §2
IMR-90 = assay: Antiproliferative activity against human IMR90 cells after 72 hrs by SRB assay; assay type: functional; conditions: IMR-90, 72 h; how it was run: as §2
RD = assay: Antiproliferative activity against human RD cells after 72 hrs by SRB assay; assay type: functional; how it was run: as §2
Panc1005 = assay: Antiproliferative activity against human Panc 10.05 cells after 72 hrs by SRB assay; assay type: functional; conditions: Panc1005, 72 h; how it was run: as §2
JAR = assay: Antiproliferative activity against human JAR cells after 72 hrs by SRB assay; assay type: functional; how it was run: as §2
Caco-2 = assay: Antiproliferative activity against human Caco2 cells after 72 hrs by SRB assay; assay type: functional; conditions: Caco-2, 72 h; how it was run: as §2
[3] = Antiproliferative activity against human CLS439 cells after 72 hrs by SRB assay; assay type: functional; conditions: CLS439, 72 h; how it was run: as §2
COLO-678 = assay: Antiproliferative activity against human COLO-678 cells after 72 hrs by SRB assay; assay type: functional; conditions: COLO-678, 72 h; how it was run: as §2
NCI-H292 = assay: Antiproliferative activity against human NCI-H292 cells after 72 hrs by SRB assay; assay type: functional; conditions: NCI-H292, 72 h; how it was run: as §2
PANC-1 = assay: Antiproliferative activity against human PANC1 cells after 72 hrs by SRB assay; assay type: functional; conditions: PANC-1, 72 h; how it was run: as §2
HT-29 = assay: Antiproliferative activity against human HT-29 cells after 72 hrs by SRB assay; assay type: functional; conditions: HT-29, 72 h; how it was run: as §2
JIMT-1 = assay: Antiproliferative activity against human JIMT1 cells after 72 hrs by SRB assay; assay type: functional; conditions: JIMT-1, 72 h; how it was run: as §2
SK-LMS-1 = assay: Antiproliferative activity against human SKLMS1 cells after 72 hrs by SRB assay; assay type: functional; conditions: SK-LMS-1, 72 h; how it was run: as §2
PBMC = assay: Cytotoxicity against human PBMC after 72 hrs by SRB assay; assay type: cell-based
How it was run: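 Resting, non-proliferating peripheral blood mononuclear cells were included in the panel and quantified by sulforhodamine B staining.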

K562 [4] = assay: Cell cycle arrest in human K562 cells assessed as accumulation at G2/M phase up to 30 nM after 24 hrs by propidium iodide staining-based flow cytometry
[5] = molecular target: Tubulin beta-5 chain (Homo sapiens) (UniProt P07437); assay: Competitive binding affinity to beta-tubulin in human K562 cells assessed as disappearance of EBI-protein adducts at 20 to 40 uM preincubated for 2 hrs followed by EBI addition measured after 1.5 hrs by Western blot analysis; assay type: cell-based
Sequence of Tubulin beta-5 chain (Homo sapiens) (P07437 whole entry): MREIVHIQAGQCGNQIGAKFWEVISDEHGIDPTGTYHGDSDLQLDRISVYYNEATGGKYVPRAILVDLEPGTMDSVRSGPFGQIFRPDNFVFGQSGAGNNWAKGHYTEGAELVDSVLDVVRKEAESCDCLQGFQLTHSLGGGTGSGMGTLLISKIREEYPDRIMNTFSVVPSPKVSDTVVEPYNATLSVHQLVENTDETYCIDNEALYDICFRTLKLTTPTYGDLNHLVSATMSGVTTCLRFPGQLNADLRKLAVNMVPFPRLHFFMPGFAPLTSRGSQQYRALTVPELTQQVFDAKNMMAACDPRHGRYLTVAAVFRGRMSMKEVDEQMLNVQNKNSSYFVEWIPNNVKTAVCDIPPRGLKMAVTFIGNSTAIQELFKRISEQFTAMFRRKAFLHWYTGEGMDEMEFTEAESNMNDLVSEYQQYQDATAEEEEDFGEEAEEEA

Row | Structure (SMILES) | IC50 (K562 [1]) [nM] | IC50 [2] [nM] | other results
1 | COc1ccccc1N1CCN(C(=O)N2c3ccccc3Oc3ccc(Cl)cc32)CC1 | 30 | 620 | 
2 | O=C(N1CCN(c2ccc([N+](=O)[O-])cc2)CC1)N1c2ccccc2Oc2ccccc21 | > 70000 | > 10000 | 
3 | COc1cccc(N2CCN(C(=O)N3c4ccccc4Oc4cc(C#N)ccc43)CC2)c1 | 7 | 360 | inhibition (Sus scrofa): Dose-dependent effect; GI50 (MG-63): 1.5 nM; GI50 (SK-N-AS): 1.4 nM; GI50 (SK-BR-3): 1.5 nM; GI50 (NCI-H82): 1.6 nM; GI50 (IMR-90): 1.6 nM; GI50 (RD): 1.7 nM; GI50 (Panc1005): 1.7 nM; GI50 (JAR): 1.7 nM; GI50 (Caco-2): 7.9 nM; GI50 [3]: 7.8 nM; GI50 (COLO-678): 7.5 nM; GI50 (NCI-H292): 6.7 nM; GI50 (PANC-1): 6.5 nM; GI50 (HT-29): 6.4 nM; GI50 (JIMT-1): 5.9 nM; GI50 (SK-LMS-1): 5.9 nM; Activity (PBMC): Non-Toxic; Activity (K562 [4]): Active
4 | COc1cccc(N2CCN(C(=O)N(c3ccccc3)c3ccccc3)CC2)c1 | 18000 | > 10000 | 
5 | COc1cccc(N2CCN(C(=O)N3c4ccccc4Sc4ccccc43)CC2)c1 | 20 | 550 | 
6 | O=C(N1CCN(c2ccccc2)CC1)N1c2ccccc2Sc2ccccc21 | 130 | 810 | 
7 | COc1cccc(N2CCN(C(=O)Nc3ccccc3Oc3ccccc3)CC2)c1 | > 10000 | > 10000 | 
8 | COc1cccc(N2CCN(C(=O)N3c4ccccc4C=Cc4ccccc43)CC2)c1 | 940 | 3560 | 
9 | COc1ccccc1N1CCN(CC(=O)N2c3ccccc3Oc3ccccc32)CC1 | 9000 | > 10000 | 
10 | COc1ccc(N2CCN(C(=O)N3c4ccccc4Sc4ccc(Cl)cc43)CC2)cc1 | 1900 | > 10000 | 
11 | N#Cc1ccc(N2CCN(C(=O)N3c4ccccc4Oc4ccccc43)CC2)cc1 | > 20000 | > 10000 | 
12 | O=C(N1CCN(c2ccc(C(F)(F)F)cc2)CC1)N1c2ccccc2Oc2ccccc21 | > 60000 | > 10000 | 
13 | COc1ccccc1N1CCN(C(=O)N2c3ccccc3Sc3ccccc32)CC1 | 20 | 600 | Activity [5]: Active
14 | COc1ccccc1N1CCN(C(=O)N2c3ccccc3Oc3cc(C#N)ccc32)CC1 | 30 | 320 | 
15 | COc1ccccc1N1CCN(C(=O)N2c3ccccc3Oc3ccccc32)CC1 | 20 | 640 | 
16 | c1ccc2c(c1)Nc1ccccc1O2 [PHENOXAZINE] | 16800 |  | 
17 | COc1ccccc1N1CCN(C(=O)N2c3ccccc3C=Cc3ccccc32)CC1 | 450 | 2830 | 
18 | CC[C@]1(O)C[C@H]2CN(CCc3c([nH]c4ccccc34)[C@@](C(=O)OC)(c3cc4c(cc3OC)N(C)[C@H]3[C@@](O)(C(=O)OC)[C@H](OC(C)=O)[C@]5(CC)C=CCN6CC[C@]43[C@@H]65)C2)C1 | 1 |  | 
19 | COc1ccc(N2CCN(C(=O)N3c4ccccc4Oc4ccccc43)CC2)cc1 | 3130 | 14300 | 

Row | Structure (SMILES) | IC50 (K562 [1]) [nM] | IC50 [2] [nM] | other results
20 | O=C(N1CCN(c2ccccc2)CC1)N1c2ccccc2Oc2ccccc21 | 30 | 1380 | 
21 | COc1ccc(N2CCN(C(=O)Nc3ccccc3Oc3ccccc3)CC2)cc1 | > 10000 | > 10000 | 
22 | O=C(N1CCN(c2ccc(Cl)cc2)CC1)N1c2ccccc2Oc2ccccc21 | 630 | 830 | 
23 | COc1ccccc1N1CCN(C(=O)N2c3ccccc3Sc3ccc(Cl)cc32)CC1 | 90 | 510 | 
24 | COc1cccc(N2CCN(C(=O)N3c4ccccc4Oc4ccc(Cl)cc43)CC2)c1 | 30 | 800 | 
25 | COc1cccc(N2CCN(C(=O)N3c4ccccc4Sc4ccc(Cl)cc43)CC2)c1 | 30 | 920 | 
26 | COc1ccc(CNC(=O)N2c3ccccc3Oc3ccccc32)cc1 | 19000 | 9000 | 
27 | COc1cccc(N2CCN(C(=O)N3c4ccccc4Oc4ccccc43)CC2)c1 | 20 | 690 | 
28 | COc1cccc(CNC(=O)N2c3ccccc3Oc3ccccc32)c1 | 6000 | 8530 | 
29 | COc1ccccc1N1CCN(C(=O)N2c3cc(Cl)ccc3Oc3ccc(Cl)cc32)CC1 | 130 | 1190 | 
30 | COc1cccc(N2CCN(C(=O)N3c4cc(Cl)ccc4Oc4ccc(Cl)cc43)CC2)c1 | 180 | 900 | 
31 | COc1ccc(N2CCN(C(=O)N3c4ccccc4Oc4cc(C#N)ccc43)CC2)cc1 | 3700 | 3380 | 
32 | COc1ccccc1N1CCN(C(=O)Nc2ccccc2Oc2ccccc2)CC1 | > 10000 | > 10000 | 
33 | COc1ccccc1N1CCN(C(=O)N2c3ccccc3CCc3ccccc32)CC1 | 840 | 10700 | 
34 | COc1ccc(N2CCN(C(=O)N3c4ccccc4Sc4ccccc43)CC2)cc1 | 3700 |  | 
35 | COc1cccc(N2CCN(CC(=O)N3c4ccccc4Oc4ccccc43)CC2)c1 | 5000 | > 10000 | 
36 | N#Cc1ccc(N2CCN(C(=O)N3c4ccccc4Sc4ccccc43)CC2)cc1 | 390 |  | 
37 | COc1ccc(NC(=O)N2c3ccccc3Oc3ccccc32)cc1 | > 80000 | > 10000 | 
38 | Cc1ccc(N2CCN(C(=O)N3c4ccccc4Oc4ccccc43)CC2)cc1 | 1390 |  | 
